Assay outcomes (PubChem)
ERp5 block: inhibitors of human ERp5 | ERp5 insulin aggregation, absorbance 650 nm, 90 min | inhibition, % at 9.99 µM | actives 0.05% (n = 350,000) | AID 651711;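 active = mean replicate inhibition above about 25%, with every replicate also reaching it, limit read from the data, passing the limit was not always enough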
Target sequence (Q15084 whole entry, looked up): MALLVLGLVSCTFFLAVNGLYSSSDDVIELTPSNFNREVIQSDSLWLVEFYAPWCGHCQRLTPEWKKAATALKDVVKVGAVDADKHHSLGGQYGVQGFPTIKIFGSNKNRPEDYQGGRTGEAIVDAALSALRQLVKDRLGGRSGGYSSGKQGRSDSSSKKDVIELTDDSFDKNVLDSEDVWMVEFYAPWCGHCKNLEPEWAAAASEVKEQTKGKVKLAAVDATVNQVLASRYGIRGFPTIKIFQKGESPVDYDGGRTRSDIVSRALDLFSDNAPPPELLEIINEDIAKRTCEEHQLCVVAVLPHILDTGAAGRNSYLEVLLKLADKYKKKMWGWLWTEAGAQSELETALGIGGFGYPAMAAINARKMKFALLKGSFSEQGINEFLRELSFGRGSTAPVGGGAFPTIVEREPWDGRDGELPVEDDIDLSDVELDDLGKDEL
PvdQ inh: P. aeruginosa PvdQ acylase inhibition; purified PvdQ acylase, fluorescence plate reader; inhibition, % at 10 µM; actives 0.063% (n = 340,000); in the data active = inhibition above about 30%, passing the limit was not always enough;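 also: 0% = vehicle neutral wells and 100% = reference inhibitor wells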
HIV Env fusion: blocks HIV Env-driven cell-cell fusion; AID 651610; actives 1.1% (n = 360,000); HeLa-JRFL Env/CEM21 cell fusion, luciferase; inhibition, % at 12.3 µM;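 active = mean replicate inhibition score of at least 50 and every replicate individually at or above 50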;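 also: 0% = plate neutral controls and 100% = maraviroc near 300 nM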
PDI inh: inhibitors of human protein disulfide isomerase; PDI insulin aggregation turbidity, A650, 90 min; inhibition, % at 10 µM; P07237; AID 588391; actives 0.052% (n = 350,000);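 active = mean inhibition across replicates of 30% or more, whatever share of single replicates reach that level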
Ecoli rRNA inh: inhibits bacterial ribosomal RNA function over humanized ribosomes; GFP signal change (wild-type ribosome), % (no concentration beside the values); E. coli WT GFP vs humanized-ribosome RFP mutants, fluorescence, 24 h; active compounds read low; DMSO median 0, no signal -100; actives 1.6% (n = 350,000);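 active = significant combined selectivity score with lowered wild-type GFP, culture density cut under 30%, mutant RFP and density less affected; inactive = any of these conditions unmet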
FN deposit inh: fibronectin deposition inhibition | inhibition, % at 12.6 µM | actives 0.086% (n = 350,000) | AH1F fibroblasts, Alexa488-fibronectin deposition fluorescence, overnight;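 active = mean inhibition across replicates of 30% or more, regardless of how many single replicates reach that level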;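 also: positive control wells lacked labelled fibronectin entirely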
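Test system: AH1F fibroblast monolayer depositing Alexa488-labelled fibronectin into matrix. Input: 10000 cells per well. Technique: fluorescence, ex 485 nm, em 525 nm. Buffer or medium: DMEM plus 2% serum, read in PBS. Timing: 1 h cell adhesion before compound, then overnight fibronectin incubation. Compound: single dose, pinned. Read-out basis: inhibition from reduced deposited-fibronectin fluorescence.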
* hit, by the source's call; ? = inconclusive; . = not tested or not shown; ! = a repeat was not active; [ ] = dose if it differs, or a comment. Shown are actives, neighbours in structure and some others; about 2.2% of the full set was active somewhere.

SMILES	ERp5 block	PvdQ inh	HIV Env fusion	PDI inh	Ecoli rRNA inh	FN deposit inh
Cc1ccc(C(=O)O/N=C(\N)c2ccccn2)c(Cl)c1	2	-7	85*	-5	-8	0
O=C(C[C@@H]1CC[C@H]2[C@@H](COC[C@@H](O)CN2S(=O)(=O)c2ccc(Cl)cc2)O1)NCCN1CCCC1	-1	.	.	.	2	-5
O=C(COc1ccccc1)NNc1c2ccccc2nc2ccccc12	.	4	.	-4	.	.
COc1cccc(/C=C2\Oc3cc(OCC(=O)N4CCCC4)ccc3C2=O)c1OC	-6	1	-9	2	-24*	8
C=CCn1c(O)c(N=NC(=S)Nc2ccc(OC)cc2)c2ccccc21	.	3	37*	3	.	14
C[C@H]1CN([C@@H](C)CO)S(=O)(=O)c2ccc(-c3ccncc3)cc2O[C@@H]1CN(C)C(=O)c1ccc2c(c1)OCO2	0	.	-18[16.7 µM]	.	-7	.
C[C@H](CO)N1C[C@H](C)[C@H](CN(C)S(=O)(=O)c2cccs2)OCCCC[C@H](C)Oc2ccc(NC(=O)Cc3ccccc3)cc2C1=O	.	.	-16[16.7 µM]	.	-5	.
CN(C)CCCNC(=S)NCC(c1ccc(Cl)cc1Cl)c1c[nH]c2ccccc12 (stereo unspecified)	1	-6	-1	1	-59	9
C[C@@H]1CCCCO[C@@H](CN(C)S(=O)(=O)c2cccs2)[C@H](C)CN([C@@H](C)CO)C(=O)c2cc(NC(=O)Nc3ccccc3)ccc2O1	0	.	?	.	-3	8
CCOC(=O)C1=C(C)Nc2nc(SCc3cccnc3)nn2C1c1ccc(OC)cc1 (stereo unspecified)	3	-9	62*	.	2	2
Cc1ccccc1OCCCCn1cnc2ccccc21	.	-27	65*	0	.	.
O=C1CN(S(=O)(=O)Cc2ccccc2)C[C@@H]2[C@@H](c3ccc(C#CCC4CCCC4)cc3)[C@@H](CO)N12	2	.	.	.	.	.
O=[N+]([O-])c1ccc(N2CCCC2)nc1	-1	39*	-4	-14	3	-3
O=C(Cc1ccccc1)N[C@@H]1CC[C@@H](CC(=O)N2CCCCC2)O[C@@H]1CO	-1	.	17[16.7 µM]	.	1	4
Cc1noc(C)c1S(=O)(=O)N(C)C[C@H]1OCCCC[C@H](C)Oc2ccc(NC(=O)NC3CCCCC3)cc2C(=O)N([C@@H](C)CO)C[C@@H]1C	1	.	7[16.7 µM]	.	0	.
C[C@@H]1CN([C@H](C)CO)C(=O)c2cccc(N(C)C)c2O[C@@H]1CN(C)C	-1	.	2[16.7 µM]	.	4	6
Nc1ccn(C2OC(COP(=O)(O)O)C(O)C2O)c(=O)n1 (stereo unspecified)	-13	10	82*	5	3	1
CCOC(=O)C1=CC[C@@H](c2cccc(Br)c2)N(S(=O)(=O)c2ccc(F)cc2)[C@H]1c1cccc(Cl)c1	-6	.	60*	.	4	-2
CCC(=O)Nc1ccc2c(c1)Cc1cc([N+](=O)[O-])ccc1-2	-3	4	-81	1	-20	-5
CNS(=O)(=O)c1cc(N(C)S(=O)(=O)c2ccc(C)cc2)c(C)cc1C	0	-5	-4	-1	-45*	-12
CCCc1cc(=O)oc2c3c(cc(OCC(=O)NCC4CCC(C(=O)O)CC4)c12)OC(C)(C)CC3 (stereo unspecified)	1	-16	.	.	-39*	.
COc1ccc(NC(=O)N(C)C[C@@H]2Oc3ccc(NC(=O)C4CCCCC4)cc3CC(=O)N([C@H](C)CO)C[C@@H]2C)cc1	-1	.	1[16.7 µM]	.	-2	-6
CC(Sc1nnc(-c2ccccc2F)n1C)C(=O)NC1CCCCC1 (stereo unspecified)	2	30*	4	5	12	1
O=C(C[C@H]1CC[C@@H]2[C@H](COC[C@@H](O)CN2Cc2ccc(Cl)cc2)O1)NCCc1ccccc1	0	.	4[16.7 µM]	.	-21*!	1
BrC(/C=N/N1CCN(Cc2ccccc2)CC1)=C/c1ccccc1	3	2	17	-4	-42*	1
SMILES	ERp5 block	PvdQ inh	HIV Env fusion	PDI inh	Ecoli rRNA inh	FN deposit inh
Oc1ccc(Cl)cc1C1=NCCNC(C(F)(F)C(F)F)=C1	-1	6	2	13	-22*	.
Cc1nn(-c2ccc3ccccc3c2)c(=O)c2ccccc12	3	6	-28	-5	-8	-7
CO[C@@H]1CN(C)C(=O)c2cc(NC(=O)c3cc(C)on3)ccc2OC[C@H](C)N(CC2CC2)C[C@@H]1C	4	.	12[16.7 µM]	.	2	8
CCCN(C)C[C@H]1Oc2cc(C#Cc3ccccc3)ccc2S(=O)(=O)N([C@H](C)CO)C[C@@H]1C	8	.	43[16.7 µM]	.	0	-9
CN(C)S(=O)(=O)c1ccc(Cl)c(C(=O)NCC2CCCCC2)c1	2	-11	3	-3	5	-2
Brc1ccc(Nc2nc(-c3cccnc3)cs2)cc1	3	2	-68	-9	-24*	-7
CCCn1nnnc1NCc1ccc(Cl)cc1Cl	2	-12	7	3	-29*	1
O=C(OCc1nc2ccccc2s1)c1ccc(Br)o1	6	11	2	-1	-41	-6
Cc1cccc(N2CCN(C(=O)CNC(=O)C3CCCCC3)CC2)c1C	-1	4	56*	16	0	-2
COc1ccc2c3c(n(C)c2c1)[C@H](CO)N(C(=O)c1ccccn1)CC31CCN(C(C)=O)CC1	0	.	.	.	-1	.
Cc1ccc(S(=O)(=O)N2CCOCC2)cc1C(=O)Nc1cc(S(=O)(=O)N2CCCCC2)ccc1O	4	17	-127	2	-6	4
COc1cc(C2CC(=O)c3c(O)cc(O)cc3O2)ccc1O (stereo unspecified)	3	-15	.	.	.	.
Cc1ccccc1-n1sc2cc(F)ccc2c1=O	1	0	-16	-4	-48	40*
COc1ccc(S(=O)(=O)N2CCCCC2)cc1NC(=O)Cc1sc(C)nc1-c1ccc(F)cc1	7	18	80*	-6	-6	-8
COc1ccc(CNc2nc3nc(C)cc(C)n3n2)cc1OC	.	1	-7	0	.	-2
COc1ccc(CCN(C)Cc2c(O)ccc3cc(Br)ccc23)cc1OC	2	-6	-2	-3	-27*	6
CC1CN(C(=O)COC(=O)c2cccc(S(=O)(=O)N3CCc4ccccc43)c2)CC(C)O1 (stereo unspecified)	-6	11	-4	-2	1	6
C[C@@H]1CN([C@H](C)CO)C(=O)c2cccc(NC(=O)Nc3ccc(F)cc3)c2O[C@@H]1CN(C)Cc1ccncc1	-1	.	-14[16.7 µM]	.	-1	.
COc1ccc(N=C2S/C(=C\c3ccc(OCC(=O)O)cc3)C(=O)N2CCc2c[nH]c3ccccc23)cc1	31*	-10	17	-1	-3	.
